The values that follow come from ChEMBL document CHEMBL4825662 (J Med Chem, 2021).

Data set [1] is described as follows: Intrinsic clearance in rat hepatocytes at 3 uM assessed per million cells measured up to 60 mins by LC-MS/MS analysis. The data set is classed as ADME, cell-based, Hepatocyte. Particulars: read-out: CLH.
Data set [2] deals with Human orthopneumovirus. Put plainly: Antiviral activity against Respiratory syncytial virus A Memphis 37b infected in human assessed as reduction in mean AUC of viral load at 200 mg administered twice daily administered for 5 days by cell-based infectivity assay. The format is functional. Further details: scale not given: the % may be the effect or the level left. Particulars: time 5 day. The procedure, abridged: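 Healthy adult volunteers aged 18–45 with low serum pre-existing RSV-specific antibodies were challenged on day zero with about 4 log10 PFU of RSV-A Memphis 37b. Subjects were randomized into 3 equal groups: 200 mg, 350 mg or placebo twice daily for 5 days, begun after infection was confirmed. Viral load in nasal wash was measured by RT-qPCR or by cell-based infectivity assay, and AUC was compared with placebo.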

Data set [3] relates to Human orthopneumovirus. Nature of the data set: Antiviral activity against Respiratory syncytial virus A by Plaque reduction assay. The format is functional, organism-based. The procedure, abridged: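 RSV A and B laboratory strains and low-passage clinical isolates were used to infect Vero or HepG2 cultures for 48 h with compound at 0.01 nM to 100 μM. Plaques were then detected by immunostaining.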

Data set [4] is described as follows: Oral bioavailability in CD1 mouse at 10 mg/kg measured after 0.03 to 24 hrs by UHPLC-TOF method. The format is ADME, organism-based. Particulars: in vivo, time 0.03-24 hrs. The procedure, abridged:
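Male CD-1 mice, acclimatized and individually housed, dosed IV and PO as amorphous-solid suspension. Terminal cardiac-puncture blood into heparinized tubes on wet ice, centrifuged at 4 °C within 15 min; plasma snap-frozen at −20 °C. IV arm sampled 2 min–24 h, oral arm 5 min–24 h. Plasma analysed by UHPLC-quadrupole-TOF MS.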

A short description of data set [5]: Clearance in CD1 mouse at 1 mg/kg, iv measured after 0.083 to 24 hrs by UHPLC-TOF method. Particulars: in vivo, time 0.083-24 hrs. The data set is classed as ADME, organism-based.
A short description of data set [6]: Clearance in Beagle dog at 0.3 mg/kg, iv measured after 0.03 to 24 hrs by UHPLC-TOF method. The data set is classed as ADME, organism-based, Canis lupus familiaris. Conditions: in vivo, time 0.03-24 hrs.
Data set [7] relates to Respiratory syncytial virus. Nature of the data set: Antiviral activity against Respiratory syncytial virus Memphis 37b infected in human HEp2 cells treated over 10 serial passages by plaque assay. The format is functional, organism-based. Conditions: HEp-2.
A short description of data set [8]: Induction of adverse effect in human infected with Respiratory syncytial virus A Memphis 37b assessed as diarrhea at 200 to 350 mg administered twice daily administered for 5 days. Conditions: in vivo, 120 h, dose 200-350 mg, time 5 day. The procedure, abridged:
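Challenge study in healthy adults aged 18–45 inoculated with about 4 log10 PFU of RSV-A Memphis 37b. Dosing was 200 or 350 mg twice daily for 5 days after infection was confirmed. Adverse events were monitored daily. ECG, physical examination and urinalysis were done at prespecified time points.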

The nature of data set [9]: Intrinsic clearance in human hepatocytes at 3 uM assessed per million cells measured up to 60 mins by LC-MS/MS analysis. The data set is classed as ADME, cell-based, Hepatocyte. Particulars: read-out: CLH.
Data set [10] in a line: Intrinsic clearance in Beagle dog hepatocytes at 3 uM assessed per million cells measured up to 60 mins by LC-MS/MS analysis. The format is ADME, cell-based, Canis lupus familiaris, Hepatocyte. Conditions: read-out: CLH.
A short description of data set [11]: Cardiotoxicity in dog assessed as effect on QT interval by telemetry. The data set is classed as toxicity, Canis lupus familiaris.
Data set [12] can be described thus: Tmax in Beagle dog at 3 mg/kg, […] by UHPLC-TOF method. The data set is classed as ADME, organism-based, Canis lupus familiaris. Particulars: in vivo, po.
Data set [13] in a line: Volume of distribution at steady state in Beagle dog at 0.3 mg/kg, iv measured after 0.03 to 24 hrs by UHPLC-TOF method. The data set is classed as ADME, organism-based, Canis lupus familiaris. Particulars: in vivo, time 0.03-24 hrs, read-out: Vdss. The gist of the method:
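Dogs examined by a veterinary surgeon before each session, fed 2 h post-dose, water ad libitum, dosed as amorphous-solid suspension. Serial blood into heparinized tubes, centrifuged at 4 °C for 10 min at 3000g; plasma snap-frozen at −20 °C. IV sampling 2 min–24 h, oral 15 min–24 h. Plasma analysed by UHPLC-quadrupole-TOF MS.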

`NCc1ccc2c(c1)nc(CN1C(=O)C3(CC3)c3ccc(F)cc31)n2CCCC(F)(F)F` [SISUNATOVIR]: the values for the hepatocyte CLint at 3 µM in [1], in data set [9] and in [10] were 14.8 µL/min/1e6 cells, 6.58 µL/min/1e6 cells and 2.4 µL/min/1e6 cells, respectively. Further, the results for the Activity in data set [2], in data set [8] and in data set [11] were 76.42%, “Toxic” and “Toxic”, respectively. The same compound yielded an IC50 in data set [3] of 1.4 nM. Further, the bioavailability in data set [4] turned out to be 46.4%. For the same compound, the results for the clearance in [5] and in data set [6] were 47.9 mL/min/kg and 17.8 mL/min/kg, respectively. The compound further gave a concentration giving a half-maximal response (EC50) in data set [7] of 89 nM. Besides, in [12], the Tmax worked out at 4 h. For the same compound, in data set [13], the Vd amounted to 17.6 L/kg.
